The text below walks through data of ChEMBL document CHEMBL1144361, “Identification of chemokine receptor CCR4 antagonist” (Bioorg Med Chem Lett, 2005).

The structures appear in SMILES notation. A value given as a limit tells only on which side of the number the result lay.

The target of one experiment is T1, C-C chemokine receptor type 4 (Homo sapiens, UniProt P51679).
T1 sequence (P51679 whole entry): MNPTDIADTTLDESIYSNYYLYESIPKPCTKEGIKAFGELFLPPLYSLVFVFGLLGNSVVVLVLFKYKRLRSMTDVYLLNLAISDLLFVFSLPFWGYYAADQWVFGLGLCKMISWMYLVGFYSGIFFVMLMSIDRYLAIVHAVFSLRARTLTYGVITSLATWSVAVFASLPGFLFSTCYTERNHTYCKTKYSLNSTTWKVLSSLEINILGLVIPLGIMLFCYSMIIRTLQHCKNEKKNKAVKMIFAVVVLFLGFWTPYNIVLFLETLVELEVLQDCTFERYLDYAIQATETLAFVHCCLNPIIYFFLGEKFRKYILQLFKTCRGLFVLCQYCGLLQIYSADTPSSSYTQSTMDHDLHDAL
Kind of experiment: Inhibitory concentration against human C-C chemokine receptor type 4; range = 3.6-6.1 uM. The method in brief:
(§1)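 Whole-cell SPA binding: HEK293 stably expressing human CCR4, 4×10^4 cells/well on poly-L-lysine plates, cultured overnight at 37 °C. Compounds in DMSO (1%). Nonspecific defined with 100 nM unlabeled MDC. 15 min mixing, then 24 h at rt before counting.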
The IC50 is the concentration that gives 50% inhibition. Regarding `CCN(CC)CCCC(C)Nc1nc(/C=C/c2ccccc2)nc2ccccc12` (stereo not given), the IC50 was found to be 6.1 µM. That is a single-digit micromolar value.

Another experiment concerns the target T1, C-C chemokine receptor type 4. Kind of experiment: Inhibitory concentration against human C-C chemokine receptor type 4. The method in brief: as §1
As for `CCN(CC)CCCC(C)Nc1ccnc(COc2ccc(Cl)cc2)c1` (stereo not given), it took 20 µM to reach half-maximal inhibition (IC50).
For the compound `CC(C)CCCC(C)Nc1nccc(OCc2ccc(Cl)cc2Cl)n1` (stereo not given), the IC50 is more than 10 µM.
On to `CCN(CC)CCCC(C)Nc1nc(COc2ccccc2)nc2ccccc12` (stereo not given), for which inhibition was half-maximal at 2 µM (IC50).
Take `CCN(CC)CCCC(C)Nc1ccnc(OCc2ccc(Cl)cc2Cl)n1` (stereo not given): the IC50 was 2.8 µM. The IC50 values of the last two compounds are within 1.5-fold of each other.
The same measure, in the same setting: in the case of `CCN(CC)CCCC(C)Nc1ccnc(COc2ccc(Cl)c(Cl)c2)c1` (stereo not given) it was 4 µM; in that of `CCN(CC)CCCC(C)Nc1ccnc(COc2ccc(F)cc2)c1` (stereo not given), 18 µM; in that of `CCN(CC)CCCC(C)Nc1ccnc(COc2cccc(OC)c2)n1` (stereo not given), more than 30 µM.
`CCN(CC)CCCCNc1nccc(OCc2ccc(Cl)cc2Cl)n1` displayed an IC50 of 3 µM.
The same measure, in the same setting: in the case of `CCN(CC)CCCC(C)Nc1ccnc(COc2ccc(OC)cc2OC)n1` (stereo not given) it was more than 30 µM; in that of `CCN(CC)CCCC(C)Nc1nc(Cc2ccccc2)nc2ccccc12` (stereo not given), 10 µM; in that of `CN(C)CCCCCNc1nccc(OCc2ccc(Cl)cc2Cl)n1`, 2 µM.
Still for that read-out and setting: for `CCN(CC)CCCC(C)Nc1nc(CCCc2ccccc2)nc2ccccc12` (stereo not given) the value was more than 10 µM.
`CCN(CC)CCCC(C)Nc1ccnc(COc2ccccc2)c1` (stereo not given) returned an IC50 of more than 30 µM.
The same measure, in the same setting: in the case of `CCN(CC)CCCC(C)Nc1nc(CCc2ccccc2)nc2ccccc12` (stereo not given) it was 2.4 µM; in that of `CCN(CC)CCCC(C)Nc1ccnc(COc2cc(Cl)cc(Cl)c2)n1` (stereo not given), 25 µM.
Compound `CCN(CC)CCCNc1nccc(OCc2ccc(Cl)cc2Cl)n1` came in with an IC50 of 8 µM.
Same read-out and setting: for `CCN(CC)CCCC(C)Nc1nc(C(=O)Nc2ccccc2)nc2ccccc12` (stereo not given) the value was more than 10 µM; for `CCN(CC)CCNc1nccc(OCc2ccc(Cl)cc2Cl)n1`, 9 µM.
On the same count and under the same terms, for `CCN(CC)CCCC(C)Nc1nccc(NCc2ccc(Cl)cc2Cl)n1` (stereo not given) the value was 0.27 µM; for `CCN(CC)CCCC(C)Nc1ccnc(COc2ccccc2Cl)c1` (stereo not given), 17 µM.
Regarding `CCN(CC)CCCC(C)Nc1nccc(OCc2ccc(Cl)cc2Cl)n1` (stereo in doubt; 11a), the IC50 was determined as 1.5 µM.
As for `CCN(CC)CCCC(C)Nc1nccc(OCc2ccc(Cl)cc2Cl)n1` (stereo in doubt; 10a), the IC50 was 1.5 µM.
Same read-out and setting: for `CCN(CC)CCCC(C)Nc1nc(-c2ccccc2)nc2ccccc12` (stereo not given) the value was more than 25 µM; for `CCN(CC)CCCC(C)Nc1nc(-c2ccc3ccccc3c2)nc2ccccc12` (stereo not given), 2.5 µM; for `CCN(CC)CCCC(C)Nc1ccnc(COc2ccc(Cl)cc2Cl)c1` (stereo not given), 1.2 µM.
The same measure, in the same setting: in the case of `CCN(CC)CCCC(C)Nc1ccnc(COc2cccc(Cl)c2)n1` (stereo not given) it was 25 µM.

Target in another experiment: not listed separately
Description: Inhibitory concentration against C-C chemokine receptor type 3. Also noted: species or system Homo sapiens.
Compound `CCN(CC)CCCC(C)Nc1nccc(NCc2ccc(Cl)cc2Cl)n1` (stereo not given) came in with an IC50 of 2 µM.

A further experiment addresses C-X-C chemokine receptor type 3 (Homo sapiens) (UniProt P49682). Kind of experiment: Inhibitory concentration against CXC chemokine receptor 3.
`CCN(CC)CCCC(C)Nc1nccc(NCc2ccc(Cl)cc2Cl)n1` (stereo not given) gave a half-inhibitory concentration (IC50) of more than 30 µM.

The target of another experiment is C-C chemokine receptor type 2 (Homo sapiens, UniProt P41597). Description: Inhibitory concentration against C-C chemokine receptor type 2.
C-C chemokine receptor type 2, sequence (P41597 whole entry): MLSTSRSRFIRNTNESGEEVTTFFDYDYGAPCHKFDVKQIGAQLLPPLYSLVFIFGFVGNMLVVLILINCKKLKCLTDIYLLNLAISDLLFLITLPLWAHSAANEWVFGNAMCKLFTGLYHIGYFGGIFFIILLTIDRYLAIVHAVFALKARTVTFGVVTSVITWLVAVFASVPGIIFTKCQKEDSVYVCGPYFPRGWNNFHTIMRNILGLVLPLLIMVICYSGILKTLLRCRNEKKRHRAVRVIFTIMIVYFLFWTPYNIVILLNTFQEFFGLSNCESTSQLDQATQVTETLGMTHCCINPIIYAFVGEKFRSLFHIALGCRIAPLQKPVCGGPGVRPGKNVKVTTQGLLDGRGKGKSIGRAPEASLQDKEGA
`CCN(CC)CCCC(C)Nc1nccc(NCc2ccc(Cl)cc2Cl)n1` (stereo not given): the IC50 is more than 10 µM.
